Results: PubChem BioAssay AID488936 (Broad Institute, 2010)
Active and inactive are the calls of the source.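 The calls were made as follows: active = compounds lowering caspase luminescence whose fitted AC50 is at most ten times their top valid dose; inconclusive = flat partial inhibition or a poor quality curve fit; inactive = the rest.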

Assay: suppressors of cytokine-driven caspase-3/7 activity, dose response, orthogonal assay for beta-cell apoptosis inhibitor project, INS-1E rat cells, dry powder, set 2 (AID 488936)
Settings: INS-1E cytokine-induced caspase-3/7 luminescence, 48 h; at 23.5 µM (top of the series)
Method in brief: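 Assay system: rat INS-1E insulinoma cells; Reagent: IFN-gamma, TNF-alpha and IL-1β cytokine cocktail; Control set: SAHA positive control; Measure: IC50 of caspase-3/7 activity from concentration-response curve; Detection: Luciferase-based luminescence, Caspase-Glo 3/7 reagent; Times: 48 h cytokine and compound exposure, 1 h detection.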
With COc1ccc(S(=O)(=O)N(C)C[C@@H]2Oc3c(NC(=O)C4CCOCC4)cccc3C(=O)N([C@@H](C)CO)C[C@H]2C)cc1 the activity change, negative = inhibition was -8.46% (inactive).

Same assay, conditions: INS-1E cytokine-induced caspase-3/7 luminescence, 48 h; at 26 µM (top of the series)
In the case of C[C@@H]1CN([C@@H](C)CO)C(=O)c2cccc(NC(=O)Nc3cccc4ccccc34)c2O[C@H]1CN(C)S(=O)(=O)c1ccc(Cl)cc1, the activity change, negative = inhibition is reported as 6.46% (inactive). With C[C@@H]1CN([C@@H](C)CO)C(=O)c2cccc(NS(=O)(=O)c3ccccc3)c2O[C@H]1CN(C)Cc1ccc(C(F)(F)F)cc1 the activity change, negative = inhibition was 7.22% (inactive). In the case of COc1ccc(S(=O)(=O)N(C)C[C@@H]2Oc3c(NC(=O)NC4CCCCC4)cccc3C(=O)N([C@@H](C)CO)C[C@H]2C)cc1, the activity change, negative = inhibition is reported as -7.02% (inactive). With C[C@@H]1CN([C@@H](C)CO)C(=O)c2cccc(NC(=O)Nc3ccccc3)c2O[C@H]1CN(C)S(=O)(=O)c1ccc(F)cc1 the activity change, negative = inhibition was -13.5% (inactive). For COc1ccc(S(=O)(=O)N(C)C[C@@H]2Oc3c(NC(=O)c4cccc5ccccc45)cccc3C(=O)N([C@@H](C)CO)C[C@H]2C)cc1, the activity change, negative = inhibition was -10.7% (inactive). In the case of COc1ccc(S(=O)(=O)N(C)C[C@@H]2Oc3c(NC(=O)NC(C)C)cccc3C(=O)N([C@@H](C)CO)C[C@H]2C)cc1, the activity change, negative = inhibition is reported as -8.08% (inactive). With C[C@@H]1CN([C@@H](C)CO)C(=O)c2cccc(NC(=O)Nc3cccc4ccccc34)c2O[C@H]1CN(C)S(=O)(=O)c1ccc(OC(F)(F)F)cc1 the activity change, negative = inhibition was 100% (inactive). With COc1ccccc1S(=O)(=O)N(C)C[C@@H]1Oc2c(NC(=O)Nc3cccc4ccccc34)cccc2C(=O)N([C@@H](C)CO)C[C@H]1C the activity change, negative = inhibition was -13% (inactive). With COc1ccc(NC(=O)Nc2cccc3c2O[C@@H](CN(C)S(=O)(=O)c2ccc(OC)cc2)[C@H](C)CN([C@@H](C)CO)C3=O)cc1 the activity change, negative = inhibition was -9.51% (inactive). With COc1ccc(S(=O)(=O)N(C)C[C@H]2Oc3c(NC(=O)Nc4cccc5ccccc45)cccc3C(=O)N([C@H](C)CO)C[C@H]2C)cc1 the activity change, negative = inhibition was -14.4% (inactive). With C[C@@H]1CN([C@@H](C)CO)C(=O)c2cccc(NC(=O)Nc3cccc4ccccc34)c2O[C@H]1CN(C)S(=O)(=O)c1cccs1 the activity change, negative = inhibition was 4.63% (inactive). With C[C@@H]1CN([C@@H](C)CO)C(=O)c2cccc(NC(=O)Nc3cccc4ccccc34)c2O[C@H]1CN(C)S(=O)(=O)c1ccc(F)cc1 the activity change, negative = inhibition was 4.91% (inactive). For COc1ccc(S(=O)(=O)N(C)C[C@@H]2Oc3c(NC(=O)Nc4cccc5ccccc45)cccc3C(=O)N(C(C)C)C[C@H]2C)cc1, the activity change, negative = inhibition was -6.92% (inactive). In the case of C[C@@H]1CN([C@@H](C)CO)C(=O)c2cccc(NC(=O)Nc3ccc(F)cc3)c2O[C@H]1CN(C)S(=O)(=O)c1ccc(Cl)cc1, the activity change, negative = inhibition is reported as -5.69% (inactive). With C[C@@H]1CN([C@@H](C)CO)C(=O)c2cccc(NC(=O)Nc3ccccc3)c2O[C@H]1CN(C)S(=O)(=O)c1ccc(Cl)cc1 the activity change, negative = inhibition was -7.25% (inactive). For C[C@@H]1CN([C@@H](C)CO)C(=O)c2cccc(NC(=O)Nc3cccc4ccccc34)c2O[C@H]1CN(C)S(=O)(=O)c1ccc2ncsc2c1, the activity change, negative = inhibition was -18.8% (inactive). For C[C@@H]1CN([C@H](C)CO)C(=O)c2cccc(NC(=O)Nc3ccc(F)cc3)c2O[C@H]1CN(C)S(=O)(=O)c1ccc(Cl)cc1, the activity change, negative = inhibition was 10.4% (inactive). In the case of COc1ccc(S(=O)(=O)N(C)C[C@@H]2Oc3c(NS(=O)(=O)c4cn(C)cn4)cccc3C(=O)N([C@@H](C)CO)C[C@H]2C)cc1, the activity change, negative = inhibition is reported as -6.15% (inactive). With COc1ccc(S(=O)(=O)N(C)C[C@@H]2Oc3c(NS(=O)(=O)c4ccc(Cl)cc4)cccc3C(=O)N([C@@H](C)CO)C[C@H]2C)cc1 the activity change, negative = inhibition was -4.43% (inactive). With COc1ccc(S(=O)(=O)N(C)C[C@H]2Oc3c(NC(=O)Nc4cccc5ccccc45)cccc3C(=O)N([C@H](C)CO)C[C@@H]2C)cc1 the activity change, negative = inhibition was 3.23% (inactive). For Cc1ccc(S(=O)(=O)N(C)C[C@@H]2Oc3c(NC(=O)Nc4cccc5ccccc45)cccc3C(=O)N([C@@H](C)CO)C[C@H]2C)cc1, the activity change, negative = inhibition was 11.5% (inactive).
